Experimental data from ChEMBL document CHEMBL1140106, “Blocking estrogen signaling after the hormone: pyrimidine-core inhibitors of estrogen receptor-coactivator binding” (J Med Chem, 2008).

Assays:
Estrogen receptor beta [1] = biological target: T1, Estrogen receptor beta (Homo sapiens, UniProt Q92731); assay: Binding affinity to ERbeta assessed as inhibition of fluorescein-labeled nuclear receptor domain of steroid receptor coactivator 3 by TR-FRET assay
[2] = Cytotoxicity against human HEC1 cells assessed as decrease in viable cell count at 20 uM; assay type: cell-based; conditions: hec-1, 20 µM
Estrogen receptor [3] = biological target: T2, Estrogen receptor (Homo sapiens, UniProt P03372); assay: Binding affinity to ERalpha assessed as inhibition of fluorescein-labeled nuclear receptor domain of steroid receptor coactivator 3 by TR-FRET assay
T2 sequence (P03372 whole entry): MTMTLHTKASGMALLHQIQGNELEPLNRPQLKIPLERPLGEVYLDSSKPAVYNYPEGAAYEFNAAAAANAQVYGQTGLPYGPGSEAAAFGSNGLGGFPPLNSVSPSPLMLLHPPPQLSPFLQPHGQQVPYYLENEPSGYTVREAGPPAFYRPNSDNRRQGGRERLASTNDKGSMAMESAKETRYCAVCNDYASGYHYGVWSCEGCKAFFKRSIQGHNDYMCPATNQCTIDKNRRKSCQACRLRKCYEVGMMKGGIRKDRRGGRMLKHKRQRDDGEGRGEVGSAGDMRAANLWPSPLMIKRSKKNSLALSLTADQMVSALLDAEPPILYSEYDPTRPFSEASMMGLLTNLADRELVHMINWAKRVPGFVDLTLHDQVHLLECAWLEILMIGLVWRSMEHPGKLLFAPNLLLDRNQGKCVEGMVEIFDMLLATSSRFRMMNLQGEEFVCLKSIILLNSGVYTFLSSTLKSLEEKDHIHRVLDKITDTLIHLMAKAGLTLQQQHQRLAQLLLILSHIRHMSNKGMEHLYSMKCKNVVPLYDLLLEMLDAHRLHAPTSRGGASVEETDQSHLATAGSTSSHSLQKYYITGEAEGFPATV
How it was run: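 Fluorescein-SRC-3-NRD (50 nM) was then added for 1 h at room temperature in the dark. Buffer: 20 mM Tris pH 7.5, 0.01% NP40, 50 mM NaCl. SRC-1 Box II peptide served as positive control.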

Estrogen receptor [4] = biological target: T2, Estrogen receptor; assay: Antagonist activity at ERalpha in human HEC1 cells assessed as inhibition of estrogen-induced transcriptional activity after 24 hrs by reporter gene assay; assay type: functional, cell-based, HEC-1
How it was run: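 HEC-1 cells, which lack endogenous ER, were lipofectin-transfected with full-length ERα vector, 2ERE-luciferase reporter and pCMV β-gal as internal control. After 6 h the medium was changed to 5% charcoal-dextran-treated calf serum with ligands.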

Estrogen receptor [5] = biological target: T2, Estrogen receptor; assay: Binding affinity to ERalpha assessed as inhibition of steroid receptor coactivator 2 interaction by fluorescence polarization assay
Estrogen receptor beta [6] = biological target: T1, Estrogen receptor beta; assay: Antagonist activity at ERbeta in human HEC1 cells assessed as inhibition of estrogen-induced transcriptional activity after 24 hrs by reporter gene assay; assay type: functional, cell-based, HEC-1
Estrogen receptor [7] = biological target: T2, Estrogen receptor; assay: Binding affinity to ERalpha assessed as inhibition of steroid receptor coactivator interaction in african green monkey COS7 cells by mammalian 2 hybrid assay; assay type: cell-based, COS-7

T1 sequence (Q92731 whole entry, the tested form may be a part): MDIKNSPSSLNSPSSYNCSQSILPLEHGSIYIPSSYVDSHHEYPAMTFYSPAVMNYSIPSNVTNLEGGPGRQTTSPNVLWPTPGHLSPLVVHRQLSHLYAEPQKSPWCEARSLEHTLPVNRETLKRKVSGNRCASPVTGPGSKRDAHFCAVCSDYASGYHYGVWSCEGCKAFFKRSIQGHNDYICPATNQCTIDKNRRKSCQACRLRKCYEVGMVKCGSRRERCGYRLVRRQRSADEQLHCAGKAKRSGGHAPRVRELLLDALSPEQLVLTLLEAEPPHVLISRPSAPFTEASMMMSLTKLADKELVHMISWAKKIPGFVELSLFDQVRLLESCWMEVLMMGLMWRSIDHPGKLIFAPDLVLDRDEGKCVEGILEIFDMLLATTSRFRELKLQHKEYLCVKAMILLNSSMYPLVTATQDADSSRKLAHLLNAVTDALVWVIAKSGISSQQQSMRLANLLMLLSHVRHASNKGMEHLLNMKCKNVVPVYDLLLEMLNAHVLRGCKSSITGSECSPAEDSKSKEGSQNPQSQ

CC(C)CNc1cc(NCC(C)C)nc(NCC(C)C)n1
Ki (Estrogen receptor beta [1]): 299 µM | Activity [2]: Active

c1ccc(CCc2cc(NCc3cccc4ccccc34)nc(NCc3cccc4ccccc34)n2)cc1
Ki (Estrogen receptor [3]): > 1000 µM | Ki (Estrogen receptor beta [1]): > 1000 µM | IC50 (Estrogen receptor [4]): > 1000 µM

CC(C)CCc1cc(NCc2ccccc2)nc(NCC(C)C)n1
Ki (Estrogen receptor [3]): 5.8 µM | Ki (Estrogen receptor beta [1]): > 1000 µM | IC50 (Estrogen receptor [4]): 5.8 µM

CC(C)COc1cc(OCC(C)C)nc(OCC(C)C)n1
Ki (Estrogen receptor [3]): > 1000 µM | Ki (Estrogen receptor beta [1]): > 1000 µM | IC50 (Estrogen receptor [4]): > 1000 µM

CC(C)COc1cc(/C=C/c2ccccc2)nc(OCC(C)C)n1
Ki (Estrogen receptor [3]): > 1000 µM | Ki (Estrogen receptor beta [1]): > 1000 µM | IC50 (Estrogen receptor [4]): > 1000 µM

CC(C)CCc1cc(NCC(C)C)nc(OCC(C)C)n1
Ki (Estrogen receptor [3]): > 1000 µM | Ki (Estrogen receptor beta [1]): > 1000 µM | IC50 (Estrogen receptor [4]): 6.9 µM | Activity [2]: Active

C(=C\c1cc(OCc2ccccc2)nc(OCc2ccccc2)n1)/c1ccccc1
Ki (Estrogen receptor [3]): > 1000 µM | Ki (Estrogen receptor beta [1]): > 1000 µM | IC50 (Estrogen receptor [4]): > 1000 µM

c1ccc(COc2cc(OCc3ccccc3)nc(OCc3ccccc3)n2)cc1
Ki (Estrogen receptor [3]): > 1000 µM | Ki (Estrogen receptor beta [1]): > 1000 µM | IC50 (Estrogen receptor [4]): > 1000 µM

c1ccc(CCc2cc(NCc3ccccc3)nc(NCc3ccccc3)n2)cc1
Ki (Estrogen receptor [3]): > 1000 µM | Ki (Estrogen receptor beta [1]): > 1000 µM | Ki (Estrogen receptor [5]): 49 µM | IC50 (Estrogen receptor [4]): > 1000 µM

CC(C)CNc1nc(/C=C/c2ccccc2)cc(NCc2ccccc2)n1
Ki (Estrogen receptor [3]): 16 µM | Ki (Estrogen receptor beta [1]): > 1000 µM | IC50 (Estrogen receptor [4]): 9.8 µM

CC(C)CNc1nc(/C=C/c2ccccc2)cc(/C=C/c2ccccc2)n1
Ki (Estrogen receptor [3]): > 1000 µM | Ki (Estrogen receptor beta [1]): > 1000 µM | IC50 (Estrogen receptor [4]): > 1000 µM

CC(C)CNc1cc(CCc2ccccc2)nc(NCC(C)C)n1
Ki (Estrogen receptor [3]): 5.8 µM | Ki (Estrogen receptor beta [1]): > 1000 µM | IC50 (Estrogen receptor [4]): 2.1 µM | IC50 (Estrogen receptor beta [6]): > 1000 µM | Activity [2]: Active

CC(C)CCc1cc(NCc2cccc3ccccc23)nc(NCc2cccc3ccccc23)n1
Ki (Estrogen receptor [3]): > 1000 µM | Ki (Estrogen receptor beta [1]): > 1000 µM | IC50 (Estrogen receptor [4]): > 1000 µM

C(=C\c1cc(NCc2ccccc2)nc(NCc2ccccc2)n1)/c1ccccc1
Ki (Estrogen receptor [3]): > 1000 µM | Ki (Estrogen receptor beta [1]): > 1000 µM | IC50 (Estrogen receptor [4]): > 1000 µM

CC(C)CCc1cc(NCc2ccccc2)nc(NCc2ccccc2)n1
Ki (Estrogen receptor [3]): 4.1 µM | Ki (Estrogen receptor beta [1]): > 1000 µM | IC50 (Estrogen receptor [4]): 8.3 µM

CC(C)CNc1cc(/C=C/c2ccccc2)nc(NCc2ccccc2)n1
Ki (Estrogen receptor [3]): > 1000 µM | Ki (Estrogen receptor beta [1]): > 1000 µM | IC50 (Estrogen receptor [4]): 12 µM | Activity [2]: Active

CC(C)CCc1nc(NCc2cccc3ccccc23)cc(NCC(C)C)n1
Ki (Estrogen receptor [3]): > 1000 µM | Ki (Estrogen receptor beta [1]): > 1000 µM | IC50 (Estrogen receptor [4]): > 1000 µM

CC(C)CNc1cc(CCc2ccccc2)nc(NCc2cccc3ccccc23)n1
Ki (Estrogen receptor [3]): > 1000 µM | Ki (Estrogen receptor beta [1]): > 1000 µM | IC50 (Estrogen receptor [4]): > 1000 µM

CC(C)CNc1nc(CCc2ccccc2)cc(NCc2ccccc2)n1
Ki (Estrogen receptor [3]): 1.7 µM | Ki (Estrogen receptor beta [1]): > 1000 µM | IC50 (Estrogen receptor [4]): 1.9 µM

CC(C)CCc1cc(NCC(C)C)nc(N(C)CC(C)C)n1
Ki (Estrogen receptor [3]): 7.2 µM | Ki (Estrogen receptor beta [1]): > 1000 µM | IC50 (Estrogen receptor [4]): 9.7 µM

CC(C)CCc1cc(NCC(C)C)nc(NCC(C)C)n1
Ki (Estrogen receptor beta [1]): > 1000 µM | IC50 (Estrogen receptor beta [6]): > 1000 µM

CC(C)CNc1cc(NCc2ccccc2)nc(NCC(C)C)n1
Ki (Estrogen receptor beta [1]): > 1000 µM | IC50 (Estrogen receptor [4]): 9.5 µM | IC50 (Estrogen receptor beta [6]): > 1000 µM

CC(C)CCc1cc(OCc2ccccc2)nc(OCc2ccccc2)n1
Ki (Estrogen receptor [3]): > 1000 µM | Ki (Estrogen receptor beta [1]): > 1000 µM | IC50 (Estrogen receptor [4]): > 1000 µM

c1ccc(CCc2cc(OCc3ccccc3)nc(OCc3ccccc3)n2)cc1
Ki (Estrogen receptor [3]): > 1000 µM | Ki (Estrogen receptor beta [1]): > 1000 µM | IC50 (Estrogen receptor [4]): > 1000 µM

CC(C)CNc1cc(/C=C/c2ccccc2)nc(NCc2cccc3ccccc23)n1
Ki (Estrogen receptor [3]): > 1000 µM | Ki (Estrogen receptor beta [1]): > 1000 µM | IC50 (Estrogen receptor [4]): > 1000 µM

CC(C)CCc1cc(NCc2cccc3ccccc23)nc(NCc2ccccc2)n1
Ki (Estrogen receptor [3]): > 1000 µM | Ki (Estrogen receptor beta [1]): > 1000 µM | IC50 (Estrogen receptor [4]): > 1000 µM

CC(C)CCc1cc(NCC(C)C)nc(NCc2ccccc2)n1
Ki (Estrogen receptor [3]): 7.9 µM | Ki (Estrogen receptor beta [1]): > 1000 µM | IC50 (Estrogen receptor [4]): 1.8 µM | Activity [2]: Active

c1ccc(CSc2cc(SCc3ccccc3)nc(SCc3ccccc3)n2)cc1
Ki (Estrogen receptor [3]): > 1000 µM | Ki (Estrogen receptor beta [1]): > 1000 µM | IC50 (Estrogen receptor [4]): > 1000 µM

c1ccc(CCc2cc(NCc3cccc4ccccc34)nc(NCc3ccccc3)n2)cc1
Ki (Estrogen receptor [3]): > 1000 µM | Ki (Estrogen receptor beta [1]): > 1000 µM | IC50 (Estrogen receptor [4]): > 1000 µM

CC(C)CNc1nc(/C=C/c2ccccc2)cc(N(C)CC(C)C)n1
Ki (Estrogen receptor [3]): > 1000 µM | Ki (Estrogen receptor beta [1]): > 1000 µM | IC50 (Estrogen receptor [4]): > 1000 µM

c1ccc2c(CCc3cc(NCc4cccc5ccccc45)nc(NCc4cccc5ccccc45)n3)cccc2c1
Ki (Estrogen receptor [3]): > 1000 µM | Ki (Estrogen receptor beta [1]): > 1000 µM | IC50 (Estrogen receptor [4]): > 1000 µM

CC(C)CCc1cc(CCC(C)C)nc(NCc2ccccc2)n1
Ki (Estrogen receptor [3]): > 1000 µM | Ki (Estrogen receptor beta [1]): > 1000 µM | IC50 (Estrogen receptor [4]): > 1000 µM

N=C(N)N/N=C/C1=C(Cl)c2ccccc2CC1
IC50 (Estrogen receptor [7]): 5.5 µM
